Reference: paper PMC3078649 (Molecular pharmaceutics, 2010)

How the values were obtained:
[1] = system: E-cadherin-mediated adhesion of Caco-2 cells; assay: Homotypic adhesion of Caco-2 single cells to attached cells; assay type: cell-based; conditions: 250 µM peptide
In short: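 Single Caco-2 cells were released by Ca2+/Mg2+-free EBSS (1 h, 37 °C) and labelled with BCECF-AM. They were added at 5 × 10^4 cells/well to Caco-2 monolayers pretreated 2 h at 37 °C in Ca2+-free EBSS (1 mM Mg2+, 0.1% BSA). Co-incubation with peptide was 2 h at 37 °C. Positive control was anti-E-cadherin antibody DECMA-1 at 1:100. Unbound cells were removed and attached cells lysed; fluorescence was read at ex 485/em 530 nm.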

[2] = system: intercellular junctions of Caco-2 cell monolayers; assay: Inhibition of intercellular junction resealing; assay type: cell-based; conditions: for Activity in the resealing assay compared to either ADT6 or HAV6: conjugates with aminocaproic acid (cap) linker; for Inhibition of resealing (% TEER difference between 8- and 2-h time points) compared to blank: AP-BL sides of Caco-2 monolayers (Fig. 5); for Inhibition of resealing of intercellular junctions (TEER time course): 0.5 mM peptide, AP-BL sides, conditioned Caco-2 monolayers
In short: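 Caco-2 cells were grown on 3 µm-pore Transwell inserts (50,000 cells/insert) and used on days 15–20. Initial TEER was taken after 1 h at 37 °C in HBSS pH 7.4 (10 mM Hepes, 1% glucose, 2.0 mM CaCl2). Cells were conditioned 2 h in calcium-free medium. Peptide (0.5 or 1.0 mM) in Ca-HBSS was added AP, BL or AP-BL, with blank and unrelated-peptide controls. TEER was read hourly, minus 90 Ω × cm2 background, in triplicate. Inhibition was the TEER change from 2 to 8 h.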

EC5 domain of E-cadherin = conditions: cited from earlier work
blood brain barrier [3] = assay: In situ rat brain perfusion, 14C-mannitol permeation; assay type: in vivo; conditions: for Enhancement of 14C-mannitol permeation through the BBB compared to vehicle: 1.0 mM test substance pre-perfused 4 min at 10 ml/min, triplicate
In short: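 Perfusion was 4 min with vehicle (0.5% Tween in sterile saline) or 1.0 or 0.5 mM peptide, then immediately 4 min with 14C-mannitol (10 µCi). Brain radioactivity was measured in triplicate, reported as mean ± SD, and compared with vehicle (p < 0.05).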

MDCK cell monolayers = conditions: shown previously; cited from earlier work
[4] = system: E-cadherin-mediated adhesion of Caco-2 cells; conditions: shown previously; cited from earlier work
Caco-2 cell monolayers = assay: Peptide stability on Caco-2 cell monolayers; assay type: in vitro ADME
blood brain barrier [5] = assay: In situ rat brain perfusion, [3H; assay type: in vivo; conditions: 1.0 mM HAV6 first, then daunomycin with 500 µM verapamil; p < 0.001 (Fig. 3 E)

Substance: Ac-QDPELPDKNM-NH2 [BLG2]
- Potency in blocking homotypic cell-cell adhesion relative to BLG1 and BLG4 [1]: more potent

Substance: Ac-DTPPV-cap-SHAVSS-NH2
- Activity in the resealing assay compared to either ADT6 or HAV6 [2]: did not show any improved activity

Substance: Ac-SSVAHS-NH2 [HAVrev, reference compound]
- Inhibition of resealing (% TEER difference between 8- and 2-h time points) compared to blank ([2]; 1.0 mM peptide): could not suppress the resealing

Substance: Ac-TYRIWRDTAN-NH2 [BLG4]
- Binding to the expressed EC5 domain by NMR spectroscopy (EC5 domain of E-cadherin): bind the expressed EC5 domain
- Rank of inhibitory activity in the resealing assay among BLG peptides ([2]; 1.0 mM peptide, AP-BL sides (Fig. 5)): best inhibitory activity
- Inhibition of resealing (% TEER difference between 8- and 2-h time points) compared to blank ([2]; 1.0 mM peptide): significantly suppress the resealing

Substance: EATDSG [LABL6, reference compound]
- Enhancement of 14C-mannitol permeation through the BBB compared to vehicle (blood brain barrier [3]): did not enhance

Substance: Ac-QGADTPPVGV-NH2 [ADT10]
- Enhancement of 14C-mannitol permeation through MDCK cell monolayers (MDCK cell monolayers): enhance ^14C-mannitol through MDCK cell monolayers
- Inhibition of resealing of intercellular junctions (TEER time course) [2]: still active
- Inhibition of resealing (% TEER difference between 8- and 2-h time points) compared to blank ([2]; 1.0 mM peptide): significantly suppress the resealing

Substance: Ac-ADTPPV-NH2 [ADT6]
- Enhancement of 14C-mannitol permeation through MDCK cell monolayers (MDCK cell monolayers): enhance ^14C-mannitol through MDCK cell monolayers

Substance: Ac-LFSHAVSSNG-NH2 [HAV10]
- Inhibition of homotypic Caco-2 cell adhesion [4]: inhibit the homotypic Caco-2 cell adhesion
- Peptide concentration remaining (Caco-2 cell monolayers; 100 µM peptide, apical side of Caco-2 cell monolayers, 8 h incubation): 80%
- Enhancement of 14C-mannitol permeation through MDCK cell monolayers (MDCK cell monolayers): enhance ^14C-mannitol through MDCK cell monolayers
- Inhibition of resealing of intercellular junctions (TEER time course) [2]: not at 0.5 mM

Substance: Ac-HSVSAS-NH2 [HAVscr, reference compound]
- Inhibition of resealing (% TEER difference between 8- and 2-h time points) compared to blank ([2]; 1.0 mM peptide): could not suppress the resealing

Substance: Ac-SHAVSS-NH2 [HAV6]
- Metabolic stability on Caco-2 cell monolayer (Caco-2 cell monolayers; 96-h incubation on Caco-2 cell monolayer): metabolically stable
- Binding to the expressed EC5 domain by NMR spectroscopy (EC5 domain of E-cadherin): bind the expressed EC5 domain
- Amount of mannitol delivered to the brain: lowering when HAV6 was lowered from 1.0 mM to 0.5 mM (blood brain barrier [3]; 0.5 mM versus 1.0 mM HAV6): 40%
- Enhancement of 14C-mannitol permeation through the BBB compared to vehicle (blood brain barrier [3]): significantly enhanced
- Amount of daunomycin in the brain compared to vehicle-treated BBB (blood brain barrier [5]): tremendous increase

Substance: Ac-NDDGGQFVVT-NH2 [BLG3]
- Inhibition of resealing (% TEER difference between 8- and 2-h time points) compared to blank ([2]; 1.0 mM peptide): could not inhibit the resealing

Substance: Ac-SHAVSS-cap-ADTPPV-NH2
- Activity in the resealing assay compared to either ADT6 or HAV6 [2]: did not show any improved activity
